# Experimental data from different studies.
# Target: Calcium/calmodulin-dependent protein kinase type 1 (CAMK1, Homo sapiens, UniProt Q14012)
Compound,assay,setting,endpoint,value
Nc1ncnc2occ(-c3ccc(NC(=O)Nc4cc(C(F)(F)F)ccc4F)cc3)c12,cell-free assay,20 µM,remaining signal,5.5%
O=C1NC(=O)c2cc(Nc3ccc(F)cc3)c(Nc3ccc(F)cc3)cc21,cell-free assay,0.5 µM,remaining signal,104%
COc1cc(Nc2cnc(C#N)c(O[C@H](C)CN(C)C)n2)ncc1-c1cnn(C)c1,"enzyme activity, inhibitor, radiometric",10 µM,remaining activity,95%
Cc1nc(N2CC[C@@H](O)C2)ncc1-c1cc(C(F)(F)F)cc2[nH]ncc12,"cell-free assay, competition with immobilised ligand",1 µM,remaining binding,100%
Cc1ccc(Nc2nccc(N(C)c3ccc4c(C)n(C)nc4c3)n2)cc1S(N)(=O)=O,"enzyme activity, inhibitor",0.3 µM,inhibition,13%
Nc1nc(NC2CCCCC2)sc1C(=O)c1ccccc1,"enzyme activity, inhibitor",10 µM,remaining activity,86%
FC(F)c1nc2ccccc2n1-c1nc(N2CCOCC2)nc(N2CCOCC2)n1,"enzyme activity, inhibitor",10 µM,remaining activity,114%
CCCS(=O)(=O)Nc1ccc(F)c(C(=O)c2c[nH]c3ncc(-c4ccc(Cl)cc4)cc23)c1F,"enzyme activity, inhibitor",1 µM,inhibition,< 10%
C=CC(=O)Nc1cc(Nc2nccc(Nc3cc(Cl)c(F)cc3C(C)(C)O)n2)c(OC)cc1N1CC[C@@H](N(C)C)C1,"enzyme activity, inhibitor",1 µM,inhibition,2%
O=C1Nc2ccc(Cl)cc2C1=Cc1cc(Cl)c(O)c(Cl)c1,cell-free assay,0.5 µM,remaining signal,94.9%
O=C(Nc1cccnn1)N1CC(C/C=C/c2cncc(Oc3ccc(C(F)(F)F)cn3)n2)C1,"cell-free assay, competition with immobilised ligand",1 µM,remaining binding,100%
CC/C(=N\NC(=O)NCc1cccc(O)c1)c1ccc(O)c(C)c1O,"enzyme activity, inhibitor",0.1 µM,inhibition,-2.3%
NS(=O)(=O)c1cc(NC(=O)Cc2ccccc2)ccc1Oc1cccc(Cl)c1,"cell-free assay, competition with immobilised ligand",1 µM,remaining binding,90%
O=C(Nc1cnn(-c2csc(C(=O)NC3COC3)c2)c1)Nc1c(F)cccc1Cl,"enzyme activity, inhibitor",5 µM,remaining activity,98%
CNC(=O)c1cc(Oc2ccc(NC(=O)Nc3ccc(Cl)c(C(F)(F)F)c3)cc2)ccn1,"enzyme activity, inhibitor",0.3 µM,inhibition,-6%
Cc1cc(NC(=O)c2cccc3cc(-c4cccc5[nH]nc(N)c45)ccc23)ccc1F,"enzyme activity, inhibitor",0.1 µM,activity vs control,116%
CCCOc1ccc([C@@H]2[C@@H](C(=O)O)[C@H](c3ccc4c(c3)OCO4)CN2CC(=O)Nc2c(CC)cccc2CC)cc1,"cell-free assay, competition with immobilised ligand",1 µM,remaining binding,100%
Oc1cccc(-c2nc(N3CCOCC3)c3oc4ncccc4c3n2)c1,"enzyme activity, inhibitor",10 µM,remaining activity,99%
CC(C)c1ccc(NC(=O)c2cccs2)c(-c2nc3ccccc3[nH]c2=O)c1,"enzyme activity, inhibitor",1 µM,activity vs control,104%
CS(=O)(=O)N1CCCC(NC(=O)[C@H](CCC2CCCCC2)NC(=O)c2ccc(CNc3ncnc4c3nnn4-c3ccccc3)cc2)C1 (stereo partly drawn),"cell-free assay, competition with immobilised ligand",0.1 µM,remaining binding,96%
COc1cc(-c2cc(-c3ccc(N4CCNCC4)cc3)cnc2C)cc(OC)c1OC,"enzyme activity, inhibitor",0.1 µM,inhibition,1%
COc1cc2c(Nc3ccc(Br)cc3F)ncnc2cc1OCC1CCN(C)CC1,cell-free assay,0.5 µM,remaining signal,81.6%
CC(C)(C)C(=O)c1sc(NC2CCCCC2)nc1N,"enzyme activity, inhibitor",10 µM,remaining activity,109%
COc1cc(/C=C/C(=O)CC(=O)/C=C/c2ccc(O)c(OC)c2)ccc1O,"enzyme activity, inhibitor",1 µM,activity vs control,86%
Cc1noc([C@H]2C[C@@H](c3ccc(C(F)(F)F)cc3)CN(C(=O)N3CCS(=O)(=O)C3)C2)n1,"cell-free assay, competition with immobilised ligand",1 µM,remaining binding,100%
CCN(CC)CCNC(=O)c1c(C)[nH]c(/C=C2\C(=O)Nc3ccc(F)cc32)c1C,"enzyme activity, inhibitor",10 µM,inhibition,87%
CC(=O)N1CCC(c2ccc(C(=O)NC3=NCCN3)cc2C(F)(F)F)CC1,"cell-free assay, competition with immobilised ligand",1 µM,remaining binding,100%
c1ccc(CNc2nc(N3CCOc4ccccc43)nc3c2CCCC3)cc1,"target engagement in cells, inhibitor, chemoproteomics",20 mM,inhibition,1.2%
CS(=O)(=O)c1cc(C2(NC(=O)c3cncc4c3cnn4-c3ccc(F)cc3)CC2)ccn1,"cell-free assay, competition with immobilised ligand",1 µM,remaining binding,65%
Cc1ccc(C(=O)Nc2ccc(CN3CCN(C)CC3)c(C(F)(F)F)c2)cc1C#Cc1cnc2cccnn12,enzyme activity,23.5 nM,remaining activity,74%
